Assay outcomes: PubChem BioAssay, several laboratories
Runt-CBFb FRET: blocks binding of human RUNX1 Runt domain to CBFb | 0.46% of 220,000 active | Cerulean-Runt/Venus-CBFb FRET ratio 530/480, 1 h | inhibition, % at 20 µM | Q01196+Q13951;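 active means inhibition over about 50% at 20 µM in the single-dose screen, limit read from the data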
Target sequence (Q01196 whole entry, looked up, the tested form may be a part): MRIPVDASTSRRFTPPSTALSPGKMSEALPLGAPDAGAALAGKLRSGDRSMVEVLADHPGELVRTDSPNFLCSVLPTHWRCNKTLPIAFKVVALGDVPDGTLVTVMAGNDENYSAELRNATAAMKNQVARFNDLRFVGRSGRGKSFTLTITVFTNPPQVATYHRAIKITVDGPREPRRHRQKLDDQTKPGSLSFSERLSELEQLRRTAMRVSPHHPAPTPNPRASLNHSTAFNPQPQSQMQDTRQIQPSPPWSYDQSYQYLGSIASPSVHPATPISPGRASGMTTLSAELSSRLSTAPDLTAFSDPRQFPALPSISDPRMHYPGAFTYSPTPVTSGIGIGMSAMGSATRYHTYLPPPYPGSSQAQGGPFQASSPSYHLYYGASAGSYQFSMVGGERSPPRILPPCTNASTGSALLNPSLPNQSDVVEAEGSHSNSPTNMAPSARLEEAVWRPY
Target sequence (Q13951 whole entry, looked up, the tested form may be a part): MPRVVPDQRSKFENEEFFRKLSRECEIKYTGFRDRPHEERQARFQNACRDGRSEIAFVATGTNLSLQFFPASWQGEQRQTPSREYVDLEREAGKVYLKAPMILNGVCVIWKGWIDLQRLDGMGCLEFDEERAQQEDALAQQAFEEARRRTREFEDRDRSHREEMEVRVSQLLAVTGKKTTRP
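Buffer or medium: Tris pH 7.5 buffer with BSA. Assay system: Cerulean-labeled Runt domain protein. Amount: each fluorescent fusion protein 100 nM. Read-out basis: loss of energy transfer signal. Incubation: 1 h compound exposure, room temperature. Probe or stimulus: Venus-CBFb binding partner, 100 nM. Detection: FRET, excitation 422 nm, emission at 530 and 480 nm.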
Runt-SMMHC FRET: blocks binding of human RUNX1 Runt domain to CBFb-SMMHC | Q01196+Q13951 | Cerulean-Runt/Venus-CBFb-SMMHC FRET ratio 530/480, 1 h | inhibition, % at 20 µM | 0.74% of 220,000 active;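 active means mean inhibition across duplicate retests at 20 µM reaching about 50%, limit read from the data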;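 further: inhibitors lower the FRET ratio by blocking Runt binding to CBFb-SMMHC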
RanGTP-Impb inh: disruptors of Ran-importin-beta complex formation – biochemical, FRET, CFP-Ran, YFP-importin-beta, homogeneous, primary screen | AID 2216 | 1.1% of 300,000 active | inhibition, % (concentration not given with the values) | cell-free CFP-Ran/YFP-importin-beta FRET ratio;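 active means more than half of the replicate wells show a fall in the fluorescence ratio signal beyond about 16%, limit read from the data, passing the limit was not always enough; inconclusive means exactly half of the replicate wells pass the set limit; inactive means fewer than half of replicates pass the limit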
Hck-Nef inh: blocks Nef-activated human Hck kinase. P08631. Recombinant Hck-YEEI plus Nef, Z-Lyte FRET kinase assay. 0.68% of 220,000 active. inhibition, % at 20 µM;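 active means Hck-Nef kinase inhibition above about 50%, limit read from the data; inactive means inhibition below that limit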
Hck Nef conf: Hck-Nef kinase inhibition, confirmation | calls only at 10 µM | shares compounds with Hck-Nef inh | 28% of 1,300 active | Recombinant Hck-YEEI:Nef, Z-Lyte FRET kinase assay;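 active means average inhibition of at least 50%, with Z-scores no higher than 3 in both the phospho-tyrosine peptide and fluorescence counterscreens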
Hits are given with their value; – = inactive; ? = inconclusive; · = no result given; + = active, no number. An excerpt weighted towards active compounds, which were near 1.8% of everything screened.

SMILES	Runt-CBFb FRET	Runt-SMMHC FRET	RanGTP-Impb inh	Hck-Nef inh	Hck Nef conf
COc1cc(/C=N/NC(=O)c2ccncc2)ccc1OC(=O)c1cccc(F)c1	·	·	–	·	·
O=C(NC1CCCCC1)C1c2ccccc2C(=O)N1Cc1ccc2c(c1)OCO2 (stereo unspecified)	–	–	–	–	·
N=c1c2c(-c3ccccc3)c(-c3ccccc3)oc2ncn1CCN1CCOCC1	–	–	–	78	+
CCC(=O)N1CCN(c2ccc(NC(=O)c3ccc(-c4ccccc4)cc3)cc2)CC1	–	–	–	–	·
NC(=O)NC(=O)C(Nc1ccc(N2CCCCC2)cc1)c1ccccc1 (stereo unspecified)	·	·	–	·	·
COc1ccc(Cn2c(C3CCCCC3)nc3c(c(=O)c4ccccc4n3C)c2=O)cc1	–	–	–	71	–
COc1ccc(CCn2c(=N)c(C(=O)NC3CCCC3)cc3c(=O)n4ccccc4nc32)cc1	·	·	–	·	·
S=C1NC2(CCCCC2)Nc2ccccc21	–	–	–	–	·
Cc1cccn2c(=O)c3cc(C(=O)NCCC4=CCCCC4)n(C)c3nc12	·	·	–	·	·
O=C(NC12CC3CC(CC(C3)C1)C2)c1ccc(=O)oc1	–	–	–	–	·
CCC(=O)c1ccccc1OCCCN1CCC(Cc2ccccc2)CC1	·	·	–	·	·
CCC(=C(c1ccc(OC)cc1)c1ccc(OC)cc1)c1cn(CC(O)CN2CCN(C)CC2)c2ccccc12 (stereo unspecified)	–	–	·	111	–
CCOC(=O)C1CCCN(Cc2c(C(=O)N3CCOCC3)nc3ccccn23)C1 (stereo unspecified)	–	–	–	–	·
CCOc1ccc(NCc2nnc(SCC(=O)Nc3nc(-c4ccccc4)cs3)n2-c2ccccc2)cc1	–	–	–	–	·
COC(=O)c1c(C)[nH]c(C(=O)/C=C/c2ccccc2F)c1C	–	–	–	–	·
O=C(Cn1c(O)c(/C=C2\C=Nc3ccc(Br)cc32)sc1=O)N1CCCC1	–	–	–	76.2	–
O=C(C1CCCCC1)N1CCN(C(=O)C2CCCCC2)CC1	–	–	–	–	·
CCOC(=O)CSc1nc(N2CCOCC2)c2c(c1C#N)CC(C)(C)N(C)C2	60.5	83.5	19.2	–	·
O=C(Nc1ccc(-c2nc3ccccc3[nH]2)cc1)c1c(F)c(F)c(F)c(F)c1F	–	–	–	112	–
CN=Cc1sc2ccccc2c1O	–	–	–	–	·
CCC(CO)(CO)N(CC(=O)Nc1ccc(OC)cc1)CC(=O)Nc1ccc(OC)cc1	·	·	28.2	·	·
CC(C)n1cnc2c(Nc3cccc(F)c3)nc(NCCO)nc21	–	–	–	96.7	+
OCCC1CN(Cc2cn[nH]c2C2CCCCC2)CCN1C1CCCC1 (stereo unspecified)	–	–	–	–	·
COc1ccc2c3c(cccc13)C(=O)CC2	·	·	–	·	·
CCc1c(C)c(C#N)c2nc3ccccc3n2c1NC	·	·	–	·	·
SMILES	Runt-CBFb FRET	Runt-SMMHC FRET	RanGTP-Impb inh	Hck-Nef inh	Hck Nef conf
Cc1ccc2nc(NCc3ccccc3)c(C=NCc3ccccc3)c(=O)n2c1	–	–	–	–	·
COCCCn1c(CCC(=O)O)ccc1-c1cccs1	–	126	55	–	·
CCOC(=O)C1=C(C)C(c2ccccc2O)NC(=O)N1 (stereo unspecified)	–	–	–	56.6	–
Nn1c(C2CCC2)nc2cc(Cl)ccc2c1=O	·	·	–	·	·
CCCn1c(NC(=O)c2cccc(S(=O)(=O)N3CCCC3)c2)nc2ccccc21	–	–	–	52.5	+
S=c1[nH]nc(Cn2cnc3ccccc32)n1-c1ccccc1Cl	–	–	–	–	·
Cc1ccc(-c2nnc(SCC(=O)Nc3sc(C)c(C)c3C#N)n2C)cc1	–	–	–	50.2	–
O=C(Nc1ccc2oc(=O)ccc2c1)c1ccc(-c2cccc([N+](=O)[O-])c2)o1	–	–	?	66	–
C=CCOC(=O)C1=C(C)NC(SCC(=O)NC(=O)OCC)=C(C#N)C1c1cccnc1 (stereo unspecified)	–	–	–	50.2	–
Nc1cccc2c1C(=O)N(CCOc1ccc(F)cc1)C2=O	·	·	26	·	·
c1ccc(-c2oc3ncnc(NCCN4CCOCC4)c3c2-c2ccccc2)cc1	–	–	–	83	+
CCCCCCc1cc2cc(C(=O)NC)c(=N)oc2cc1O	–	60.4	166.2	51.0	–
COCCNC(=O)c1n[nH]c2ccccc12	–	–	?	–	·
NNc1nc2c(-c3ccc(F)cc3)nnn2c2ccccc12	–	–	21.2	–	·
CN1CCc2c(sc3nc(SCC(=O)NCc4ccco4)n(-c4ccccc4)c(=O)c23)C1	·	·	25.4	·	·
CCC1CCCCN1C(=O)COc1ccccc1NC(C)=O (stereo unspecified)	–	–	–	–	·
COc1ccc(NC(=O)c2nc[nH]c2C(=O)N[C@@H](C)C(=O)OC(C)(C)C)cc1	–	–	–	53.2	–
COc1ccc(-c2ccc(CCC(=O)O)n2CC(C)C)cc1	–	51	–	–	·
CC(=O)NS(=O)(=O)c1ccc(NC(=O)c2ccc3c(c2)C(=O)N(CCC(C)C)C3=O)cc1	–	–	–	–	·
Cc1cccc(-n2cnc(C(=O)N/N=C\c3ccc(Br)cc3)c2)n1	–	–	–	80.0	–
N#C/C(=C\c1c(Cl)cccc1Cl)c1nc2ccccc2o1	–	–	–	–	·
CCc1ccc2c(c1)C(=O)C(=O)N2CC(=O)Nc1ccc(NC(=O)c2ccccn2)cc1	–	–	–	77	+
COc1ccc(OC)c(C2C(C#N)=C(N)Oc3cc(C)[nH]c(=O)c32)c1 (stereo unspecified)	–	–	–	–	·
Cc1cc(O)c(C(=O)/C=C/c2cccc([N+](=O)[O-])c2)c(=O)o1	–	–	–	107.6	–
COc1ccccc1C(=O)Nc1ccnn1C1CCN(C(C)CSC)CC1 (stereo unspecified)	·	·	22.6	·	·
SMILES	Runt-CBFb FRET	Runt-SMMHC FRET	RanGTP-Impb inh	Hck-Nef inh	Hck Nef conf
COC(=O)C1=CN(Cc2ccc(OC)cc2)C=C(C(=O)OC)C1c1cccs1	–	–	–	–	·
COc1cc(NC(=S)Nc2cccc(C)n2)cc(OC)c1OC	–	–	–	97	–
COc1cc(SC)ccc1C(=O)Nc1nccs1	–	–	?	–	·
COC(=O)c1cc(S(=O)(=O)NCCCN2CCCC2=O)cn1C	·	·	–	·	·
NC(=O)c1ccsc1NC(=O)C1CC1	–	–	–	74.7	+
COc1ccc(C2c3ccc(O)cc3Oc3ncn(CCN4CCOCC4)c(=N)c32)cc1 (stereo unspecified)	–	–	–	–	·
Cc1nnc(N(C)C(=O)c2ccccn2)s1	–	–	–	–	·
CC(=O)Nc1ccc(N2C(=O)c3ccc(C(=O)Nc4nnc(SCc5ccc(F)cc5)s4)cc3C2=O)cc1	–	–	–	86.2	–
COCCNC(=O)/C(C#N)=C1\N=C(N)c2ccccc21	–	–	–	53.4	–
